# Screening data as filed in PubChem BioAssay.
# A selection: hits, their analogues and other compounds. The true share with any hit is near 4.6%.
# OX1R antag-1: antagonists of human orexin 1 receptor (OX1R). AID 485270, 2010. inhibition, % at 6.6 µM. OX1R-expressing cells, FRET antagonist read-out. Orexin/Hypocretin receptor type 1 (Homo sapiens), O43613. 330,000 compounds, 1.8% hits; in the data active = inhibition mostly above about 38%, no sharp cut-off; inactive = mostly below about 40%;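 also: 0% = agonist challenge alone and 100% = reference antagonist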
# CHO parental Ca: ATP-evoked calcium signal inhibitors, parental CHO, primary screen, counter-screen for OX1R antagonist project, cell-based, fluorescence, Fluo-8 calcium dye; parental CHO-K1, ATP-induced calcium, Fluo-8 fluorescence; inhibition, % at 5.6 µM; 330,000 compounds, 0.63% hits;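 active = inhibition above that plate's mean sample inhibition plus 3 SD, cut at about 26% in these data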;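 also: 0% = ATP-challenged DMSO wells and 100% = DMSO wells without ATP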
#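 Test system: untransfected parental CHO cell line; also added: ATP stimulus; dosing: 5.6 µM, single dose; signal: calcium-sensitive Fluo-8 fluorescence; measure: percent inhibition of ATP-evoked calcium rise, normalized to controls; benchmarks: low control ATP plus DMSO, high control DMSO only; replication: one well per compound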
# GPR7 antagonist: GPR7 receptor antagonists, primary screen, cell-based, fluorescence, single concentration. inhibition, % at 4.4 µM. GPR7-expressing cells, fluorescence antagonist assay. 290,000 compounds, 1.1% hits. AID 1861, 2009; in the data active = inhibition above about 16%, passing the limit was not always enough;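 also: cells stimulated with the agonist NPW; 0% = agonist with vehicle and 100% = vehicle without agonist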
# OX1R antag-2: OX1R (HCRTR1) antagonists, primary screen, fluorescence, CHO/OX1R cells, Fluo-8 calcium, orexin A; 330,000 compounds, 0.43% hits; Fluo-8 calcium fluorescence; inhibition, % at 5 µM;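 active = inhibition above its plate's threshold, mean inhibition of all tested compounds on the plate plus 3 SD, cut at about 37% in these data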;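 also: 0% = orexin A challenge wells and 100% = SB-334867-A antagonist wells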
# TAAR1 ag: human TAAR1 agonists, primary screen, Fluo-8 calcium fluorescence, CHO RD-HGA16 cells; vehicle wells 0%, saturating PEA agonist 100%; activation, % at 3 µM; 360,000 compounds, 0.99% hits;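 active = activation above the mean activation of all test compounds in the run plus 3 SD, cut at about 38% in these data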
# Target sequence (Q96RJ0 whole entry, looked up): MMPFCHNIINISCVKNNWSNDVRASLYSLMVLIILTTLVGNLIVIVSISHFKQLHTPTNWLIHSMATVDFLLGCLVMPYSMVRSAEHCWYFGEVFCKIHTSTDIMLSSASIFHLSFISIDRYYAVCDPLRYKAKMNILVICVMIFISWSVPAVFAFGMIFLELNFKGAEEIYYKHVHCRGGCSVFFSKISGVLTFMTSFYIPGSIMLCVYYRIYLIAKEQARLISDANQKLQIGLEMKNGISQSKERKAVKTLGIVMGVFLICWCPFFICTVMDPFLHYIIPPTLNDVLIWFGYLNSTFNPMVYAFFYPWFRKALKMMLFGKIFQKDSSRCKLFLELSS
#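 Repeats: no replicates (n 1) | Material: CHO-derived RD-HGA16 cells with stable Gα16 and human TAAR1 | Technique: Kinetic Fluo-8 calcium fluorescence | Schedule: 17-24 h seeding, 75 min 37 °C dye, 30 min RT | Evaluation: % activation from peak over basal fluorescence ratio, DMSO-to-PEA scaled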
# TAAR1 antag: human TAAR1 antagonists, primary screen, Fluo-8 calcium fluorescence, CHO RD-HGA16 cells. Trace amine-associated receptor 1 (Homo sapiens), Q96RJ0. antagonist. inhibition, % at 3 µM. 360,000 compounds, 1.5% hits;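 active = inhibition above a per-plate cutoff, the mean inhibition of test compounds on that plate plus 3 SD, cut at about 49% in these data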;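 also: 0% = DMSO plus EC80 beta-PEA response and 100% = DMSO alone without agonist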
#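 System: RD-HGA16 CHO cells with stable hTAAR1 and Gα16 | Probe or stimulus: EC80 β-phenethylamine stimulus | Dosing: 3 µM, single point | Times: Dye loading 75 min at 37 °C, then 30 min room temperature | Measured by: Fluo-8 calcium-sensitive fluorescence | Read-out basis: % inhibition of agonist calcium response | Replicates: n of 1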
# TAAR1 ag confirm: human TAAR1 agonists, retest of hits, confirmation, Fluo-8 calcium fluorescence, CHO RD-HGA16 cells. shares compounds with TAAR1 ag. scaled: DMSO 0%, maximal phenethylamine 100%. activation, % at 3 µM. 2,400 compounds, 82% hits. AID 651783, 2012;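 active = activation above a cutoff set at the run's mean compound activation plus 3 SD, cut at about 39% in these data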
# Ga16 nonsel ag: nonselective calcium mobilization agonists, CHO-Ga16 cells, counter-screen for hTAAR1 agonist project, cell-based, fluorescence, CHO-Ga16 parental line; 2,400 compounds, 50% hits; activation, % at 3 µM; AID 651787, 2012; Fluo-8 calcium fluorescence; normalized to maximal ATP response, DMSO zero; shares compounds with TAAR1 ag;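 active = activation above the run cutoff, the mean activation over all tested wells plus 3 SD, cut at about 12% in these data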;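 also: 0% = DMSO wells and 100% = maximal ATP response on the peak over basal ratio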
# TAAR1 desensitize: TAAR1 desensitization by agonist hits, confirmation, counter-screen for TAAR1 agonist project, cell-based, fluorescence, tachyphylaxis; inhibition, % at 3 µM; 2,400 compounds, 46% hits; CHO RD-HGA16 hTAAR1, Fluo-8 calcium, beta-PEA response inhibition; shares compounds with TAAR1 ag;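 active = inhibition above the run cutoff, the mean inhibition of all test compounds plus 3 SD, cut at about 49% in these data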;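 also: beta-PEA stimulus applied at its EC80; loss of beta-PEA calcium signal after compound pretreatment read as receptor desensitization; 0% = DMSO with beta-PEA at EC80 and 100% = DMSO alone without agonist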
# Ga16 antag count: inhibition of ATP-evoked calcium response in CHO-Ga16 cells, counter-screen for TAAR1 agonist project, cell-based, fluorescence; inhibition, % at 3 µM; shares compounds with TAAR1 ag; AID 651952, 2012; 2,400 compounds, 39% hits; CHO-Ga16 ATP-induced calcium, Fluo-8 fluorescence;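 active = inhibition above the plate's mean compound inhibition plus 3 SD, computed per plate, cut at about 22% in these data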;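 also: 0% = EC80 ATP with DMSO and 100% = DMSO wells without ATP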
# An asterisk follows results filed as active; . = not tested or not shown.
SMILES,OX1R antag-1,CHO parental Ca,GPR7 antagonist,OX1R antag-2,TAAR1 ag,TAAR1 antag,TAAR1 ag confirm,Ga16 nonsel ag,TAAR1 desensitize,Ga16 antag count
CC1(C)CC(N=c2cc(-c3ccccc3)oc3ccc(Cl)cc23)CC(C)(C)N1,.,.,-14,.,1,6,.,.,.,.
CCc1cccc(CC)c1NC(=O)NC1CCCCC1,15,3,3,-11,0,-15,.,.,.,.
COC(=O)[C@]12C[C@H](CC(=O)NCCC(C)C)C(=O)N(CCC3=CCCCC3)C1=C[C@H](C(C)(C)C)O[C@@H]2C,.,.,.,.,-2,-77,.,.,.,.
CC(=O)c1cccc(S(=O)(=O)Nc2ccc3nc(C)sc3c2)c1,17,21,-2,0,4,8,.,.,.,.
CCCN1Cc2cccc(C(=O)NC(CC(=O)OCC)c3ccc(OC(C)C)cc3)c2C1=O (configuration not stated),30,-17,-20,-12,1,16,.,.,.,.
Cc1cc(C(=O)NCC(=O)OCC(=O)N2CCCCCC2)ccc1[N+](=O)[O-],11,-7,-5,-5,1,-13,.,.,.,.
O=c1c2ccccc2nnn1Cc1nnc(-c2ccccc2Br)o1,17,-24,-3,-37,67*,-1,115*,80*,22,1
Cc1nc(-c2ccc(F)cc2)c(CC(=O)N2CCN(S(=O)(=O)c3ccccc3Br)CC2)s1,29,-25,-4,-36,1,13,.,.,.,.
CCn1c(=O)c(C(=O)Nc2ncccc2C)c(O)c2ccccc21,26,-6,-4,-17,59*,13,25,12*,-9,5
CCCc1c(C(=O)N/N=C/c2cccs2)nnn1-c1nonc1N,16,-3,-19,-7,65*,-14,27,19*,4,15
COCCn1c(SCC(=O)Nc2ccc(OC)c(S(N)(=O)=O)c2)nc2ccccc2c1=O,9,-21,.,6,3,-8,.,.,.,.
O=C(Nc1ccc2c(c1)OCO2)Nc1ccc2c(c1)OCO2,5,-2,-13,-8,12,-13,.,.,.,.
O=C(/C=C(\Nc1ccccc1)c1ccccc1)c1ccccc1,.,.,.,.,1,17,.,.,.,.
CN(C)S(=O)(=O)c1cccc(-n2sc3ccccc3c2=O)c1,4,1,-5,-1,64*,38,50*,34*,17,22*
Cc1cc(=O)[nH]c(SCC(=O)N2CCCC(C)C2)n1 (configuration not stated),9,10,-8,-6,75*,-10,39*,1,-8,2
CCCSc1nnc(NC(=O)Nc2ccc(C)cc2)s1,13,-18,-16,-26,3,-3,.,.,.,.
CCCCC(=O)NC(=S)NNC(=O)c1ccc(Cl)cc1Cl,.,.,-3,.,106*,49*,131*,110*,79*,55*
CCCCc1nnc2c(N(C)S(=O)(=O)c3ccc(C)cc3)nc3ccccc3n12,-1,-12,-12,-24,57*,-8,0,0,2,8
